Test results published in ChEMBL document CHEMBL2057149 (J Med Chem, 2012).
Calls of active or inactive are those of the source. No cut-off for these calls is given here.

Assays:
HUVEC [1] = assay: Antiangiogenic activity in VEGF-stimulated HUVEC cells after 72 hrs by CellTiter assay; assay type: functional, cell-based; settings: Homo sapiens
[2] = target: Vascular endothelial growth factor A (Homo sapiens) (UniProt P15692); assay: Binding affinity to VEGF by surface plasmon resonance assay
Plasma [3] = assay: Anticoagulant activity in pooled human plasma assessed as prolongation of the recalcification time at 0.1 mg/ml by Heptest assay; assay type: ADME, cell-free
In short: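 Heptest clotting time in pooled normal human plasma; normal range 13–20 s. Values are the mean of two determinations.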

[4] = target: Fibroblast growth factor 1 (Homo sapiens, UniProt P05230); assay: Binding affinity to FGF-1 by surface plasmon resonance assay
Chain of Fibroblast growth factor 1 (P05230 whole entry): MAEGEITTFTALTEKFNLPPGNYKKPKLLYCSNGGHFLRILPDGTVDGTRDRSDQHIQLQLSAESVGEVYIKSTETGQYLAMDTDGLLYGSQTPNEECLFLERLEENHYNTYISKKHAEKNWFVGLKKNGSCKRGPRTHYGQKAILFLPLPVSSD
In short: (§1)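 Solution-affinity SPR on heparin-coated CM4 chips. FGF-1 measured in HBS-EP (10 mM HEPES pH 7.4, 150 mM NaCl, 3.0 mM EDTA, 0.005% polysorbate 20); FGF-2 measured in HBS-EP with 300 mM NaCl. Kd is the average of at least duplicate measurements ± SD.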

HMVEC [5] = assay: Antiangiogenic activity in VEGF-stimulated HMVEC cells after 72 hrs by CellTiter assay; assay type: functional, cell-based; settings: Homo sapiens
Plasma [6] = assay: Anticoagulant activity in pooled human plasma assessed as activated partial thromboplastin time at 0.1 mg/ml; assay type: ADME, cell-free
In short: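 APTT of pooled normal human plasma measured with compound at 0–100 μg/mL in PBS on a ball coagulameter, using unfractionated heparin as the reference. Normal range 26–36 s; coefficient of variation 2% at 36 s and 5–7% at 90 s or above. Values are the mean of two determinations.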

HUVEC [7] = assay: Antiangiogenic activity in FGF1-stimulated HUVEC cells after 72 hrs by CellTiter assay; assay type: functional, cell-based; settings: Homo sapiens
HMVEC [8] = assay: Antiangiogenic activity in FGF1-stimulated HMVEC cells after 72 hrs by CellTiter assay; assay type: functional, cell-based; settings: Homo sapiens
HUVEC [9] = assay: Antiangiogenic activity in FGF2-stimulated HUVEC cells after 72 hrs by CellTiter assay; assay type: functional, cell-based; settings: Homo sapiens
HMVEC [10] = assay: Antiangiogenic activity in FGF2-stimulated HMVEC cells after 72 hrs by CellTiter assay; assay type: functional, cell-based; settings: Homo sapiens
[11] = target: Fibroblast growth factor 2 (Homo sapiens, UniProt P09038); assay: Binding affinity to FGF-2 by surface plasmon resonance assay; in short: as §1
Chain of Fibroblast growth factor 2 (P09038 143-288 limits assumed): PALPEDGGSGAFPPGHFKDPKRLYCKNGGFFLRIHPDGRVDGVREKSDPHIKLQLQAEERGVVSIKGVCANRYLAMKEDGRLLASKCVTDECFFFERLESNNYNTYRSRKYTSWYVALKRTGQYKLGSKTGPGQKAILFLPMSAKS

Compound | IC50 (HUVEC [1]) [µM] | Kd [2] [µM] | Time (Plasma [3]) [s] | Kd [4] [µM] | Activity (HMVEC [5]) | APTT (Plasma [6]) [s] | IC50 (HUVEC [7]) [µM] | Activity (HMVEC [8]) | IC50 (HUVEC [9]) [µM] | Activity (HMVEC [10]) | Kd [11] [µM]
CC(C)CCC[C@@H](C)[C@H]1CC[C@H]2[C@@H]3CC[C@H]4C[C@@H](O[C@@H]5O[C@H](COS(=O)(=O)[O-])[C@@H](O[C@H]6O[C@H](COS(=O)(=O)[O-])[C@@H](OS(=O)(=O)[O-])[C@H](OS(=O)(=O)[O-])[C@H]6OS(=O)(=O)[O-])[C@H](OS(=O)(=O)[O-])[C@H]5OS(=O)(=O)[O-])CC[C@]4(C)[C@H]3CC[C@]12C.[Na+].[Na+].[Na+].[Na+].[Na+].[Na+].[Na+] | 5.2 | 1.2 | 23.9 | 0.56 | Active | 38.6 | 4 | Active | > 10 | Active | 2.2
CC(C)CCC[C@@H](C)[C@H]1CC[C@H]2[C@@H]3CC[C@H]4C[C@@H](OCc5cn([C@@H]6O[C@H](COS(=O)(=O)[O-])[C@@H](O[C@H]7O[C@H](COS(=O)(=O)[O-])[C@@H](OS(=O)(=O)[O-])[C@H](OS(=O)(=O)[O-])[C@H]7OS(=O)(=O)[O-])[C@H](OS(=O)(=O)[O-])[C@H]6OS(=O)(=O)[O-])nn5)CC[C@]4(C)[C@H]3CC[C@]12C.[Na+].[Na+].[Na+].[Na+].[Na+].[Na+].[Na+] | 1.13 | 1.93 | 26.7 |  | Active | 40.3 | 4.1 | Active | 4.17 | Active | 
CC(C)CCC[C@@H](C)[C@H]1CC[C@H]2[C@@H]3CC[C@H]4C[C@@H](O[C@H]5O[C@H](COS(=O)(=O)[O-])[C@@H](OS(=O)(=O)[O-])[C@H](OS(=O)(=O)[O-])[C@@H]5O[C@H]5O[C@H](COS(=O)(=O)[O-])[C@@H](OS(=O)(=O)[O-])[C@H](OS(=O)(=O)[O-])[C@@H]5OS(=O)(=O)[O-])CC[C@]4(C)[C@H]3CC[C@]12C.[Na+].[Na+].[Na+].[Na+].[Na+].[Na+].[Na+] | 1.8 | 1.3 | 25.5 |  | Active | 40.6 | > 10 | Active | 2.22 | Active | 
CC(C)CCC[C@@H](C)[C@H]1CC[C@H]2[C@@H]3CC[C@H]4C[C@@H](O[C@H]5O[C@H](COS(=O)(=O)[O-])[C@@H](OS(=O)(=O)[O-])[C@H](OS(=O)(=O)[O-])[C@@H]5OS(=O)(=O)[O-])CC[C@]4(C)[C@H]3CC[C@]12C.[Na+].[Na+].[Na+].[Na+] | 2.24 | 3 | 23.9 |  | Active | 36.1 | 2.2 | Active | 2.9 | Active | > 3
CCCCCCCCCCCCCCCCCC(=O)NCCCO[C@@H]1O[C@H](COS(=O)(=O)[O-])[C@@H](O[C@H]2O[C@H](COS(=O)(=O)[O-])[C@@H](O[C@H]3O[C@H](COS(=O)(=O)[O-])[C@@H](OS(=O)(=O)[O-])[C@H](OS(=O)(=O)[O-])[C@H]3OS(=O)(=O)[O-])[C@H](OS(=O)(=O)[O-])[C@H]2OS(=O)(=O)[O-])[C@H](OS(=O)(=O)[O-])[C@H]1OS(=O)(=O)[O-].[Na+].[Na+].[Na+].[Na+].[Na+].[Na+].[Na+].[Na+].[Na+].[Na+] |  | 0.38 | 24.9 |  | Active | 51.1 |  | Active |  | Active | 
